KCNK9 inh: blocks the human KCNK9 two-pore domain potassium channel. Q9NPC2. HEK293 KCNK9, FluxOR thallium flux fluorescence; stronger effect = lower value. B-score at 10 µM. actives 1.2% (n = 310,000);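 active means ratio B-score over 3 SD below the library mean, with starting fluorescence within 5 SD of its mean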;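 further: negative B-score means less thallium flux so channel inhibition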
hERG rescue: compounds protecting human hERG from proarrhythmic drug block. CHO-hERG, FluxOR thallium flux, dofetilide IC70 present. actives 0.51% (n = 310,000). Q12809. activation (rescue from dofetilide block), less the hit threshold, % at 10 µM;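 active means activation above the mean of controls blocked by dofetilide plus 5 SD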;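 further: thallium influx through hERG after potassium depolarization seen as dye fluorescence rise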
KCNQ1 block: inhibitors of human KCNQ1 potassium channel. P51787. CHO-K1 KCNQ1, FluxOR thallium flux fluorescence; stronger effect = higher value. B-score at 10 µM. actives 1.3% (n = 310,000);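 active means compounds whose thallium flux B-score, printed positive for inhibition, exceeds three library SD while starting fluorescence stays within three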;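 further: channel opened by potassium depolarization with thallium stimulus after 20 min compound exposure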
Cl transport mod: modulators of human KCC2 chloride dependent transport | Q9H2X9 | KCC2 cells, thallium flux FluoZin-2 fluorescence | B-score of Tl+ flux slope (higher = more flux/activation; lower = inhibition) at 10 µM | actives 2.2% (n = 190,000) | AID 1456;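 active means thallium flux slope and its plate-corrected score both differing from the plate sample mean at a set confidence after two filtering rounds, in either direction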;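 further: slope of fluorescence scaled to starting intensity during 10 to 20 s after thallium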
KCNK3 inh: human KCNK3 channel inhibition, primary screen | actives 0.84% (n = 340,000) | B-score at 10 µM | CHO-KCNK3 thallium flux, FluxOR fluorescence; stronger effect = lower value;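 active means B-score under library mean minus 4 SD, starting fluorescence ratio at most library mean plus 5 SD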;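 further: more negative B-score means stronger inhibition of thallium flux through KCNK3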
Target sequence (O14649 whole entry, looked up): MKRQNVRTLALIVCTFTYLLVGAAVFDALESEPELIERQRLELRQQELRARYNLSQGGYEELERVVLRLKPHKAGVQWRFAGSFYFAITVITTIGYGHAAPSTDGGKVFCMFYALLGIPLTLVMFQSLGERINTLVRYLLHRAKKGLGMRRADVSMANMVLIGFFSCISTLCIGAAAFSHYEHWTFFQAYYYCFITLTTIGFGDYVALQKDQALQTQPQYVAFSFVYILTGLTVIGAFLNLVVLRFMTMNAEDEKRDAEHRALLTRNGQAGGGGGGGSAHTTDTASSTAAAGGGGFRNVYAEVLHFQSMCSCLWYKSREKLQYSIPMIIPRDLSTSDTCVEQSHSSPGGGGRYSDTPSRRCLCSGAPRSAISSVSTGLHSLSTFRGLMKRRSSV
KCNQ1 act: potentiates or activates the human KCNQ1 potassium channel | P51787 | CHO-K1 KCNQ1, thallium flux FluxOR fluorescence; stronger effect = higher value | B-score at 10 µM | actives 0.35% (n = 310,000);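 active means fluorescence ratio B-score, a plate-corrected score, at least three library SD, with initial intensity B-score within 5 SD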
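Test system: CHO-K1 cells stably expressing KCNQ1 / Medium: assay buffer / Also added: depolarizing K+/Tl+ stimulus, K2SO4 and Tl2SO4 each 12.5 mM in 5x stock / Incubation: 90 min dye loading and 20 min compound exposure, both at room temperature / Signal: thallium influx via FluxOR fluorescence, kinetic imaging / Evaluation: B score of baseline-normalized fluorescence ratio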
KCC2 sec1: KCC2 (human) modulation, secondary assay; shares compounds with Cl transport mod; HEK293-KCC2, thallium flux, FluoZin2 fluorescence; stronger effect = higher value; normalised thallium flux (F/F0 slope) at 10 µM; actives 15% (n = 3,700); AID 1713;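 active means thallium flux slope above the same plate's solvent-only control mean plus 3 SD; inconclusive means the two replicate wells disagree; inactive means no significant difference from solvent-only control wells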
KCC2 bumet counter: bumetanide-insensitive thallium flux in KCC2 cells with ouabain, counter-screen; shares compounds with Cl transport mod; HEK293-KCC2 + bumetanide/ouabain, thallium flux FluoZin2; stronger effect = higher value; normalized thallium flux at 10 µM; actives 49% (n = 3,700); AID 1714;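 active means thallium entry rate above the same plate's blocked-transporter control wells by more than 3 SD; inconclusive means the two repeat wells disagree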;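 further: raw slope of fluorescence over initial fluorescence between 10 and 20 s after thallium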
KCC2 secondary2: confirmation of human KCC2 transport modulators; shares compounds with Cl transport mod; HEK293-KCC2, thallium flux FluoZin2 fluorescence; actives lie on both sides; F/F0 rise rate, 10–20 s post-thallium; normalized thallium flux at 10 µM; actives 23% (n = 3,700);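 active means thallium flux slope more than 3 SD above or below the plate's solvent-only control mean, mostly below; inconclusive means the two repeat wells disagreed; inactive means no significant shift from solvent-only controls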
HEK counter1: parental HEK flux effect, counter-screen; AID 1716; thallium flux rate (normalised fluorescence) at 10 µM; actives 46% (n = 3,700); HEK293 parental cells, thallium flux FluoZin2, ouabain; baseline-ratio fluorescence slope, 10–20 s after thallium; shares compounds with Cl transport mod;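 active means thallium flux rate significantly above the same plate's solvent-only control wells, beyond their mean plus 3 SD; inconclusive means the two replicate wells gave conflicting results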
KCC2 ouabain: modulates human KCC2 on retest with ouabain. shares compounds with Cl transport mod. HEK293-KCC2, thallium flux FluoZin2 fluorescence; bidirectional: low = inhibitor, high = activator. raw Tl+ flux slope (below DMSO = inhibition, above = activation) at 10 µM. actives 48% (n = 3,700);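 active means thallium flux slope beyond 3 SD from same-plate DMSO control mean in most replicates, usually higher, sometimes lower; inconclusive means repeat tests gave conflicting results; inactive means no significant difference from controls in most replicates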;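 further: slope of initial-normalized fluorescence between seconds 10 and 20 after thallium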
HEK293 Tl flux2: acts in parental HEK cells, second KCC2 counter-screen | shares compounds with Cl transport mod | HEK293 parental, thallium flux FluoZin-2 fluorescence slope | thallium flux slope at 10 µM | actives 33% (n = 3,700) | AID 1718;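 active means thallium flux slope above the same plate's solvent-control mean plus 3 SD in both duplicate wells; inconclusive means duplicate wells that disagreed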;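 further: run without ouabain in cells lacking the KCC2 cotransporter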
Numbers stand for hits; n = inactive; u = inconclusive; x = not tested or not shown. An excerpt weighted towards active compounds, which were near 4.1% of everything screened.

SMILES	KCNK9 inh	hERG rescue	KCNQ1 block	Cl transport mod	KCNK3 inh	KCNQ1 act	KCC2 sec1	KCC2 bumet counter	KCC2 secondary2	HEK counter1	KCC2 ouabain	HEK293 Tl flux2
COc1ccccc1NC(=O)CN1C(=O)NC(CC(C)C)C1=O (stereo not given)	n	n	n	-5	n	n	n	n	n	n	n	n
O=C1C2C3C=CC(CC3)C2C(=O)N1c1ccc(Cl)cc1Cl (stereo not given)	n	n	n	x	n	n	x	x	x	x	x	x
CCc1sc(C(=O)N2CCN(c3ccc(F)cc3)CC2)cc1C	n	n	n	x	n	n	x	x	x	x	x	x
Cc1cc(=O)[nH]c(SCC(=O)Nc2nc(-c3ccccc3)cs2)n1	n	n	n	-7.1	n	n	n	n	n	n	0.015	n
CC1CCN(CC(=O)N2CCCc3c2c(=O)oc2ccc(OCc4ccccc4)cc32)CC1	n	n	n	x	n	n	x	x	x	x	x	x
O=C(CSc1nc2ccccc2[nH]1)Nc1ccccc1F	n	n	n	-4.68	n	n	n	n	n	n	n	n
Cc1ccc(/C=N/n2c(-c3ccc(Cl)cc3)n[nH]c2=S)s1	n	n	n	10	n	n	n	0.012	n	0.016	u	0.015
O=C(Nc1nnc(-c2ccncc2)o1)c1ccc(Br)s1	n	n	n	4.64	n	n	n	0.00956	n	0.014	n	0.0153
COc1ccc(Cn2c(=S)[nH]c3ccccc32)cc1	n	7.2	n	11	n	n	n	0.0099	n	0.013	u	0.012
COc1cc(C(=S)N2CCCCC2)ccc1OCC(=O)Nc1ccc(F)cc1	n	n	n	x	n	n	x	x	x	x	x	x
CC(C)(C)C(=O)NC(=S)NNC(=O)C(c1ccccc1)c1ccccc1	n	n	n	5.8	n	31	n	0.023	n	u	0.03	n
CC[N+]1(C)CCC(O)(/C=C/c2ccccc2)C(C(=O)/C=C/c2ccccc2)C1 (stereo not given)	x	x	x	x	n	x	x	x	x	x	x	x
CN(C)CCn1c(=S)[nH]c2ccccc2c1=O	n	n	n	n	n	n	x	x	x	x	x	x
Cc1nn(-c2ccc(F)cc2)c(C)c1NS(=O)(=O)c1ccc2ccccc2c1	n	n	n	-7.15	n	n	n	u	0.0222	n	u	n
COc1cccc(C(=O)NNC(=O)c2ccccc2)c1	n	n	n	x	n	n	x	x	x	x	x	x
Nc1c(-c2ccccc2)sc2ccc3ccccc3[n+]12	n	n	n	x	n	n	x	x	x	x	x	x
Clc1ccccc1OCc1nnc(-c2ccccc2Br)o1	n	n	n	n	n	n	x	x	x	x	x	x
Fc1ccccc1COc1ccc2ccccc2c1CNc1nn[nH]n1	n	n	n	-5.9	n	n	n	n	0.02	u	0.0087	u
O=C(CC(C(=O)N1CCc2ccccc21)n1ccnc1)N1CCc2ccccc2C1 (stereo not given)	n	n	n	-6.19	n	n	u	n	0.0241	n	u	n
Cc1ccc(NC(=O)CN(C)C(=O)CCCN2C(=O)c3ccccc3C2=O)cc1	n	n	n	-3.1	n	n	n	n	n	n	n	n

Compound activity: PubChem, several laboratories
